CAL PDZ FP-1 = human CAL PDZ-peptide interaction inhibition; Q9HD26; purified CAL PDZ, TMR-peptide fluorescence polarization, 1 h; inhibition, % at 20 µM; actives 0.02% (n = 330,000); AID 504414;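 active = highest replicate inhibition of at least 40%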;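 also: plate controls were DMSO neutral control wells for no effect and unlabeled competitor peptide control wells for full effect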
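Material: tagged CAL PDZ protein CerCALP, purified; buffer or medium: sodium phosphate/NaCl buffer pH 7.4 with TCEP, IgG, Thesit; also added: fluorescent TMR peptide probe; schedule: 1 h incubation at room temperature before polarization reading; technique: fluorescence polarization from S- and P-plane intensities, G-factor corrected; control set: unlabelled peptide and DMSO controls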
CAL PDZ FP-2 = blocks peptide binding to the human CAL PDZ domain. Q9HD26. purified CAL PDZ, TMR-peptide fluorescence polarization, 1 h. inhibition, % at 24.9 µM. actives 0.92% (n = 300,000). AID 602252;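 active = mean inhibition of at least 30% with at least half of replicates also reaching 30%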;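 also: 0% = DMSO neutral control and 100% = excess unlabeled competitor peptide PRC23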
Rce1 inh = yeast Ras-converting enzyme inhibition; Q03530; yeast membranes, quenched prenylated peptide cleavage fluorescence; calls only; actives 0.27% (n = 290,000); AID 2563;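 active = fall in fluorescence gain of 50% or more versus controls, with final raw signal at or below 3038400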;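 also: plate controls were neutral control wells for no effect and wells lacking membranes for full effect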
Target sequence (Q03530 whole entry, looked up): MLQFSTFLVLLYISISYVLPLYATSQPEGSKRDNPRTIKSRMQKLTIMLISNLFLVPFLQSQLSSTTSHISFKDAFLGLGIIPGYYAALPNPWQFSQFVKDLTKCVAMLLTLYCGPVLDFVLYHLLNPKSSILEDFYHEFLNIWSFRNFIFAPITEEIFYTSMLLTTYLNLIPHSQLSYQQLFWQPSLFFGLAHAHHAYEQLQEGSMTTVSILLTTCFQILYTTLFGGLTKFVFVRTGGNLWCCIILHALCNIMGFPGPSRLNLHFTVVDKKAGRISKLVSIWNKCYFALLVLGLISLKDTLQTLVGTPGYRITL
AI-2 QS mod = modulators of Vibrio harveyi AI-2 quorum sensing system. Vibrio harveyi JMH597 AI-2 luminescence/OD600 ratio, 9 h; stronger effect = lower value; strain lacks LuxN and CqsS sensors; 0 = neutral-control median. AID 2094. activity change, % at 7.5 µM. actives 0.4% (n = 300,000); in the data active = activity change below about -75%, passing the limit was not always enough;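 also: luminescence divided by OD600 gain over 9 h not by final OD600 alone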
ARNT-TACC3 inh = ARNT/TACC3 interaction disruption; AID 623870; inhibition, % at 9.99 µM; actives 0.66% (n = 390,000); AlphaScreen His-ARNT PAS-B/GST-TACC3 binding, luminescence; TACC3 fragment carries E629A point mutation; Q9Y6A5;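 active = mean inhibition of replicates at least 50% and at least half of replicates each reaching 50%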;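 also: 0% = complete ARNT plus TACC3 wells and 100% = ARNT alone without TACC3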
An asterisk follows results filed as active; i = inactive; u = inconclusive; x = not tested or not shown; + = active, no number. Compounds with a hit are over-represented: about 1.7% of the library has one in this group of screens.

SMILES	CAL PDZ FP-1	CAL PDZ FP-2	Rce1 inh	AI-2 QS mod	ARNT-TACC3 inh
O=C(NN=Cc1cc(Cl)ccc1[N+](=O)[O-])c1cccc2ccccc12	-0.4	-1.7	x	x	-2.5
O=[N+]([O-])c1ccc(-c2cnc[nH]2)cc1	x	x	i	7.3	x
CN(C1=C(N2CCOCC2)C(=O)c2ccccc2C1=O)c1ccccc1	0.5	0.2	i	11.0	60.5*
CC1CC(C)CN(S(=O)(=O)N2CCC(C(=O)NCc3ccco3)CC2)C1 (centres undefined)	-3.0	-7.5	i	10.1	-1.0
COC(=O)c1ccc(NC(=O)c2ccc(NC(=O)C3CCCO3)cc2)cc1 (centres undefined)	-1.0	+	i	11.1	-5.0
O=C(N/N=C/c1ccco1)c1cnccn1	0.6	-0.5	i	27.8	13.7
Cc1cc(C)nc(Nc2n[nH]c(-c3ccccc3Cl)n2)n1	0.1	38.2*	i	21.9	-1.2
COc1cc(/C=N/N=C2/NC(=O)C(CC(=O)O)S2)ccc1OCc1ccc(Cl)cc1 (centres undefined)	-3.3	-3.8	i	3.5	-4.2
Cc1cc(=O)nc2c3ccccc3n(C(C)C(=O)Nc3c(F)c(F)c(F)c(F)c3F)n12 (centres undefined)	5.7	81.7*	i	7.7	-5.9
c1ccc(CNCCCNCCCCNCCCNCc2ccccc2)cc1	-1.0	-1.4	x	x	8.9
O=C1CN(C(=O)COc2ccc(F)cc2Br)c2ccccc2N1	-5.0	66.9*	i	30.4	0.5
CCN1CCN(S(=O)(=O)c2ccc(Cl)c(C(=O)Oc3ccc(CC(=O)OC)cc3)c2)CC1	-0.8	80.3*	x	x	0.1
COc1cc(C(=O)OCC(=O)Nc2nnc(-c3ccccc3)o2)cc(OC)c1OC	-1.1	-1.9	i	9.3	46.9*
O=[N+]([O-])c1ccc(N2CCOCC2)cc1SCc1ccco1	-2.1	-1.9	i	15.1	-2.5
Cc1c(C(=O)N/N=C/c2ccncc2)no[n+]1[O-]	-0.9	x	i	27.9	69.1*
CC1(C)C(=S)N(Cc2ccccc2)c2ccccc21	-0.3	44.0*	i	-13.6	-9.1
CCCOc1ccc(OCCSc2nnc(N)s2)cc1	-1.5	1.6	i	26.4	-0.6
CCOC(=O)c1cc(C)sc1NC(=O)CSc1nnnn1C	-2.5	-2.2	i	21.7	4.1
COc1ccc(NC(=O)COC(=O)COc2cccc(Br)c2)cc1OC	11.0	35.7*	i	4.8	3.6
CC1CN(C(=O)COC(=O)c2cccc(S(=O)(=O)N3CCc4ccccc43)c2)CC(C)O1 (centres undefined)	19.4	59.4*	x	x	0.4
CCn1nnnc1SCC(=O)Nc1nc(C)c(C)s1	-3.9	6.9	+	3.7	0.4
COc1cc(-c2nc3ccccn3c2NCC2CCCO2)ccc1O (centres undefined)	0.6	x	+	27.5	6.9
CCC1=NN(C(=O)c2ccccc2Br)C(O)(c2ccc(Br)cc2)C1 (centres undefined)	0.5	x	i	29.4	x
CCc1ccc(NC(=O)c2ccc(NC(=O)C3CCCO3)cc2)cc1 (centres undefined)	-3.2	-7.3	i	21.5	-3.3
COc1cccc(-c2c(C(=O)N/N=C/c3sccc3C)nnn2-c2nonc2N)c1	-2.6	-0.1	+	20.9	8.6
SMILES	CAL PDZ FP-1	CAL PDZ FP-2	Rce1 inh	AI-2 QS mod	ARNT-TACC3 inh
O=C(Nc1ccc(Cl)cn1)c1ccccc1SCc1ccccc1	0.2	-4.0	i	-64.5	-0.3
Cc1cccc(C(=O)NNC(=O)c2ccccc2[N+](=O)[O-])c1	-1.5	-2.5	i	31.9	-1.4
COc1ccc(Cc2nnc3sc(SCC(=O)Nc4ccccc4)nn3c2=O)cc1OC	-1.5	-1.2	i	20.3	62.8*
COc1cc(/C=N/NC(=O)Cc2ccc(Br)cc2)cc(OC)c1O	-1.2	-9.1	i	9.0	-15.7
CCCCn1c(N)c(N(CC(C)C)C(=O)c2c(-c3ccccc3)noc2C)c(=O)[nH]c1=O	-0.6	-2.2	x	x	-8.5
COc1ccc(CC(=O)OCC(=O)Nc2cccc(Br)c2)cc1	-1.0	-2.4	i	-76.1*	-7.1
N#C/C(=C(/O)CSc1ccccc1C(=O)O)c1nc2ccccc2s1	-0.4	-1.6	i	21.1	-14.6
CN(CC1CCCO1)S(=O)(=O)c1ccc(C(=O)Nc2nc(-c3ccccn3)cs2)cc1 (centres undefined)	-1.6	-1.2	x	x	59.3*
O=C(CC1C(=O)NCCN1Cc1ccc(-c2ccccc2)cc1)NCCCn1ccnc1 (centres undefined)	-2.7	-1.5	i	8.3	4.8
O=c1cnnc(N/N=C/C2CC=CCC2)[nH]1 (centres undefined)	-0.7	3.6	i	11.0	65.1*
Cc1sc2nc(SCC(=O)Nc3ccc(S(N)(=O)=O)cc3)[nH]c(=O)c2c1C	0.0	43.5*	i	21.2	-6.3
Cc1cccc(C)c1NC(=O)N1CCCC1C(=O)Nc1ccc(-n2cnnn2)cc1 (centres undefined)	0.4	4.4	i	25.8	6.1
CC(=O)NC(Cc1cccc(C)c1)C(=O)NC1CCN(S(=O)(=O)c2ccccc2)CC1 (centres undefined)	-0.6	49.1*	i	55.3	-0.4
CC(NC(=O)CN(C)Cc1nc2ccccc2c(=O)[nH]1)c1ccccc1 (centres undefined)	0.2	-5.4	i	13.9	13.4
Cc1ccc(NC(=O)c2ccc(S(=O)(=O)N3CCCCCC3)cc2)nc1	-3.8	1.4	i	23.8	-2.2
COc1cc(S(=O)(=O)Nc2ccc(C(=O)NCC(=O)O)cc2)ccc1NC(C)=O	11.6	68.4*	i	19.1	-1.1
Nn1c(-c2cccc([N+](=O)[O-])c2)nc2ccccc2c1=O	-1.1	0.0	i	-2.6	2.3
CCOC(=O)C1=C(C)NC(=O)NC1c1cc(Br)c(O)c(OC)c1 (centres undefined)	x	-1.4	i	13.3	-3.7
CS(=O)(=O)N1CCc2cc(C(=O)OCC(=O)c3ccccc3)ccc21	-1.9	98.2*	i	-77.4*	-2.3
COc1cc(C(C)=O)ccc1OCCN1CCC(Cc2ccccc2)CC1	-1.1	-2.6	i	8.1	-1.2
CCNC(=O)Nc1ccc2c(c1)C(=O)N(C)[C@@H]1CC[C@@H](CC(=O)N[C@@H](C)c3ccccc3)O[C@@H]1CO2	x	x	x	x	2.9
COC(=O)C(Cc1ccccc1)NC(=O)CCC(=O)NC(C)CCc1ccccc1 (centres undefined)	-0.4	-2.1	i	14.3	-1.2
O=c1[nH]c(Nc2ccccn2)cc2ccccc12	0.6	-1.0	+	1.0	18.8
O=C(/C=C/c1ccccc1)NC(=S)NNC(=O)c1ccco1	-1.5	-1.8	i	u	51.7*
CCCNC(=O)COc1coc(CN2CCN(C(=O)c3ccco3)CC2)cc1=O	-0.4	-3.0	i	15.1	0.8
Cc1c(NC(=S)N/N=C/c2ccc([N+](=O)[O-])cc2O)c(=O)n(-c2ccccc2)n1C	-2.7	-0.3	i	41.1	61.3*
COc1ccc(OC)c(/C=N/NC(=O)CSc2cc(C)nc3c(OC)cccc23)c1	-1.1	-5.8	+	9.0	2.8
CCOC(=O)C1CCCN(CCC(=O)Nc2cc(OC)ccc2OC)C1 (centres undefined)	-0.2	2.3	i	3.8	-1.3

Source: PubChem
